Experimental data published in ChEMBL document CHEMBL3091449, “Synthesis and antimicrobial profile of N-substituted imidazolium oximes and their monoquaternary salts against multidrug resistant bacteria” (2013).
In brackets after ≈: the same amount, converted by molar mass.

Legend:
Format in all cases: functional
Escherichia coli [1] = experiment: Ratio of gentamicin MIC to compound MIC for Escherichia coli FNSST 982
Aeromonas hydrophila [2] = experiment: Antibacterial activity against Aeromonas hydrophila FNSST 014 after 18 to 24 hrs by two-fold broth microdilution assay
How it was run: (§1)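 CLSI two-fold broth microdilution was used. Compounds were dissolved in DMSO, brought to 10 mg/mL in medium, then serially diluted in Mueller Hinton broth over 400–0.09 µg/mL. Overnight MHB cultures were diluted to 10^6 CFU/mL, and 10 µL was added per well. Plates were incubated 18–24 h at 37 °C, then 0.2 mg/mL INT was added for 30 min at 37 °C. MIC was the lowest concentration with no visible growth or pink colour, triplicate.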

Pseudomonas aeruginosa [3] = experiment: Antibacterial activity against Pseudomonas aeruginosa FNSST 982 after 18 to 24 hrs by two-fold broth microdilution assay; how it was run: as §1
Klebsiella pneumoniae [4] = experiment: Antibacterial activity against Klebsiella pneumoniae FNSST 011 after 18 to 24 hrs by two-fold broth microdilution assay; how it was run: as §1
Escherichia coli [5] = experiment: Antibacterial activity against Escherichia coli FNSST 982 after 18 to 24 hrs by two-fold broth microdilution assay; how it was run: as §1
Clostridium perfringens [6] = experiment: Antibacterial activity against Clostridium perfringens FNSST 4999 after 18 to 24 hrs by two-fold broth microdilution assay
How it was run: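 CLSI two-fold broth microdilution. Compounds dissolved in DMSO, 10 mg/mL stock, serially diluted to 400–0.09 µg/mL in Mueller Hinton broth. Wells inoculated with 10^6 CFU/mL bacteria and incubated 18–24 h at 37 °C. 0.2 mg/mL INT added for 30 min. MIC taken as the lowest concentration with no visible growth or pink colour. Triplicate.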

Staphylococcus aureus [7] = experiment: Antibacterial activity against Staphylococcus aureus ATCC 25923 after 18 to 24 hrs by two-fold broth microdilution assay; how it was run: as §1
Enterococcus faecalis [8] = experiment: Antibacterial activity against Enterococcus faecalis ATCC 29212 after 18 to 24 hrs by two-fold broth microdilution assay; how it was run: as §1
Bacillus cereus [9] = experiment: Antibacterial activity against Bacillus cereus ATCC 11778 after 18 to 24 hrs by two-fold broth microdilution assay; how it was run: as §1
Aspergillus fumigatus = experiment: Antifungal activity against Aspergillus fumigatus FNSST 3833 assessed as diameter of zone of inhibition at 250 ug/disc after 72 hrs by disc diffusion method; conditions: FNSST 3833, 72 h, read-out: DIZ
How it was run: (§2)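 Fungi were grown overnight at 30 °C in Sabouraud dextrose broth to 10^4 cfu/mL, and 100 µL was spread on Sabouraud dextrose agar. 6 mm discs carried 250 µg (25 µL of a 10 mg/mL stock in 96% ethanol), with ethanol as the negative control. Incubation was at 30 °C for 48 h (yeast) or 72 h (molds). Zone diameter was read including the disc, in triplicate, mean ± SE.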

Talaromyces funiculosus = experiment: Antifungal activity against Penicillium funiculosum FNSST 3724 assessed as diameter of zone of inhibition at 250 ug/disc after 72 hrs by disc diffusion method; conditions: FNSST 3724, 72 h, read-out: DIZ; how it was run: as §2
Aeromonas hydrophila [10] = experiment: Antibacterial activity against Aeromonas hydrophila FNSST 014 assessed as diameter of zone of inhibition at 250 ug/disc after 24 hrs by disc diffusion method; conditions: FNSST 014, 24 h, read-out: DIZ
How it was run: (§3)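 Bacteria were grown overnight at 37 °C in TSB to about 10^6 cfu/mL, and 100 µL was spread on Mueller Hinton agar. Sterile 6 mm discs were each loaded with 25 µL of a 10 mg/mL stock in 96% ethanol, giving 250 µg/disc. Ethanol served as the negative control. Plates were incubated 24 h at 37 °C. Inhibition zone diameter was measured including the disc, in triplicate, as mean ± SE.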

Pseudomonas aeruginosa [11] = experiment: Antibacterial activity against Pseudomonas aeruginosa FNSST 982 assessed as diameter of zone of inhibition at 250 ug/disc after 24 hrs by disc diffusion method; conditions: FNSST 982, 24 h, read-out: DIZ; how it was run: as §3
Klebsiella pneumoniae [12] = experiment: Antibacterial activity against Klebsiella pneumoniae FNSST 011 assessed as diameter of zone of inhibition at 250 ug/disc after 24 hrs by disc diffusion method; conditions: FNSST 011, 24 h, read-out: DIZ; how it was run: as §3
Escherichia coli [13] = experiment: Antibacterial activity against Escherichia coli FNSST 982 assessed as diameter of zone of inhibition at 250 ug/disc after 24 hrs by disc diffusion method; conditions: FNSST 982, 24 h, read-out: DIZ; how it was run: as §3
Clostridium perfringens [14] = experiment: Antibacterial activity against Clostridium perfringens FNSST 4999 assessed as diameter of zone of inhibition at 250 ug/disc after 24 hrs by disc diffusion method; conditions: FNSST 4999, 24 h, read-out: DIZ
How it was run: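 Disc diffusion per CLSI: 100 µL of 10^6 cfu/mL bacterial suspension spread on Mueller Hinton agar. 6 mm discs loaded with 25 µL of 10 mg/mL compound stock in 96% ethanol (250 µg/disc); ethanol as negative control. Incubated 24 h at 37 °C. Inhibition zone diameter measured in mm including the disc, triplicate, reported as mean ± SE.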

Staphylococcus aureus [15] = experiment: Antibacterial activity against Staphylococcus aureus ATCC 25923 assessed as diameter of zone of inhibition at 250 ug/disc after 24 hrs by disc diffusion method; conditions: ATCC 25923, 24 h, read-out: DIZ; how it was run: as §3
Enterococcus faecalis [16] = experiment: Antibacterial activity against Enterococcus faecalis ATCC 29212 assessed as diameter of zone of inhibition at 250 ug/disc after 24 hrs by disc diffusion method; conditions: ATCC 29212, 24 h, read-out: DIZ; how it was run: as §3
Bacillus cereus [17] = experiment: Antibacterial activity against Bacillus cereus ATCC 11778 assessed as diameter of zone of inhibition at 250 ug/disc after 24 hrs by disc diffusion method; conditions: ATCC 11778, 24 h, read-out: DIZ; how it was run: as §3
Candida albicans = experiment: Antifungal activity against Candida albicans ATCC 10231 assessed as diameter of zone of inhibition at 250 ug/disc after 48 hrs by disc diffusion method; conditions: ATCC 10231, 48 h, read-out: DIZ; how it was run: as §2
Pseudomonas aeruginosa [18] = experiment: Ratio of gentamicin MIC to compound MIC for Pseudomonas aeruginosa FNSST 982

SMILES	MIC (Aeromonas hydrophila [2]) [µg/mL]	MIC (Pseudomonas aeruginosa [3]) [µg/mL]	MIC (Klebsiella pneumoniae [4]) [µg/mL]	MIC (Escherichia coli [5]) [µg/mL]	MIC (Clostridium perfringens [6]) [µg/mL]	MIC (Staphylococcus aureus [7]) [µg/mL]	MIC (Enterococcus faecalis [8]) [µg/mL]	MIC (Bacillus cereus [9]) [µg/mL]	zone of inhibition at 250 µg/disc (Aspergillus fumigatus) [mm]	zone of inhibition at 250 µg/disc (Talaromyces funiculosus) [mm]	zone of inhibition at 250 µg/disc (Aeromonas hydrophila [10]) [mm]	zone of inhibition at 250 µg/disc (Pseudomonas aeruginosa [11]) [mm]	zone of inhibition at 250 µg/disc (Klebsiella pneumoniae [12]) [mm]	zone of inhibition at 250 µg/disc (Escherichia coli [13]) [mm]	zone of inhibition at 250 µg/disc (Clostridium perfringens [14]) [mm]	zone of inhibition at 250 µg/disc (Staphylococcus aureus [15]) [mm]	zone of inhibition at 250 µg/disc (Enterococcus faecalis [16]) [mm]	zone of inhibition at 250 µg/disc (Bacillus cereus [17]) [mm]	zone of inhibition at 250 µg/disc (Candida albicans) [mm]	other results
O/N=C/c1n(Cc2ccccc2)cc[n+]1-c1ccccc1.[Br-]	25	25	31.2	3.12	25	12.5	25	25	20.8	17.4	15.3	14.9	15.5	12.3	16.6	12.5	13.3	15	18.1	Ratio (Escherichia coli [1]): 10
O/N=C/c1nccn1Cc1ccccc1	25 (≈ 124 µM)	12.5 (≈ 62.1 µM)	25 (≈ 124 µM)	25 (≈ 124 µM)	50 (≈ 248 µM)	6.25 (≈ 31.1 µM)	6.25 (≈ 31.1 µM)	6.25 (≈ 31.1 µM)	11.5	17.6	10.1	17.9	15.8	17.3	15.9	10.8	14.9	17.5	17.2	Ratio (Pseudomonas aeruginosa [18]): 5
